# Screening results: PubChem, The Scripps Research Institute Molecular Screening Center
# OX1R antag-1 = human HCRTR1 antagonism. O43613. CHO/OX1R cells, Fluo-8 calcium fluorescence, orexin A. inhibition, % at 5 µM. actives 0.43% (n = 330,000);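 active = inhibition above its plate's threshold, mean inhibition of all tested compounds on the plate plus 3 SD, cut at about 37% in these data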;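 also: 0% = orexin A challenge wells and 100% = SB-334867-A antagonist wells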
# Target sequence (O43613 whole entry, looked up): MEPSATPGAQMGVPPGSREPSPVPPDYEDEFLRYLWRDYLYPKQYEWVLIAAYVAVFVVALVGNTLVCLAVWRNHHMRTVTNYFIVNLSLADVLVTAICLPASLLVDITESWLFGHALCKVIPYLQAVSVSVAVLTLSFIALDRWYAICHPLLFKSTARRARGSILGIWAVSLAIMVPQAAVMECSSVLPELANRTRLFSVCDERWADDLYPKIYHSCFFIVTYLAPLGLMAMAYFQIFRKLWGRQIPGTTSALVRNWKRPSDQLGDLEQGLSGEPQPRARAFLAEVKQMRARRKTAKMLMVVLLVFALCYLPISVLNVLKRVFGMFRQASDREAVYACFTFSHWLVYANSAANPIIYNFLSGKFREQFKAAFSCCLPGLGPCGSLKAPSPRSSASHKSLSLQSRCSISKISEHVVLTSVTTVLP
# TAAR1 agonist = human TAAR1 agonism | CHO RD-HGA16 TAAR1, Fluo-8 calcium fluorescence; vehicle wells 0%, saturating PEA agonist 100% | activation, % at 3 µM | Q96RJ0 | actives 0.99% (n = 360,000);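 active = activation above the mean activation of all test compounds in the run plus 3 SD, cut at about 38% in these data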
#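 System: CHO-derived RD-HGA16 cells with stable Gα16 and human TAAR1. Times: 17-24 h plating, Fluo-8 75 min 37 °C, 30 min RT. Measured by: calcium-sensitive Fluo-8 signal, excitation 470-495, emission 515-575 nm. Read-out basis: % activation relative to PEA EC100 response. Control set: DMSO and PEA EC100. Repeats: no replicates (n 1).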
# OX1R antag-2 = blocks the human orexin 1 receptor; O43613; OX1R-expressing cells, FRET antagonist read-out; inhibition, % at 6.6 µM; actives 1.8% (n = 330,000); in the data active = inhibition mostly above about 38%, no sharp cut-off; inactive = mostly below about 40%;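 also: 0% = agonist challenge alone and 100% = reference antagonist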
# TAAR1 antag = human TAAR1 antagonism. inhibition, % at 3 µM. actives 1.5% (n = 360,000). AID 624466. Q96RJ0. CHO RD-HGA16 TAAR1, Fluo-8 calcium fluorescence, antagonist;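 active = inhibition above a per-plate cutoff, the mean inhibition of test compounds on that plate plus 3 SD, cut at about 49% in these data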;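 also: 0% = DMSO plus EC80 beta-PEA response and 100% = DMSO alone without agonist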
#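 Test system – hTAAR1-expressing CHO RD-HGA16 cells, Gα16-coupled · Also added – β-PEA at EC80 concentration, post-compound challenge · Compound – 3 µM, single point · Incubation – dye loading 75 min at 37 °C, then 30 min room temperature · Measured by – Fluo-8 intracellular calcium dye fluorescence, real-time kinetic reads · Benchmarks – vehicle and agonist controls · Replicates – singlicate, one well per test compound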
# CHO parental Ca = counter-screen: ATP calcium response change in parental CHO cells; AID 463079; actives 0.63% (n = 330,000); parental CHO-K1, ATP-induced calcium, Fluo-8 fluorescence; inhibition, % at 5.6 µM;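 active = inhibition above that plate's mean sample inhibition plus 3 SD, cut at about 26% in these data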;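 also: 0% = ATP-challenged DMSO wells and 100% = DMSO wells without ATP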
#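 Material: parental CHO cells / Compound: single nominal dose of 5.6 µM per compound / Signal: Fluo-8 fluorescence / Replicates: singlicate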
# The depositor's hits bear a star; x = no result given. The list is not random: actives were taken first. Their share in the collection is about 4%.
SMILES,OX1R antag-1,TAAR1 agonist,OX1R antag-2,TAAR1 antag,CHO parental Ca
O=C(Nc1ccc(F)cc1)Nc1ccc(S(=O)(=O)N2CCCC2)cc1,34,48*,4,51*,9
CCc1c(-c2cccc(OC)c2)ncn1CCc1ccccc1OC,x,13,x,-11,x
CCCC(=O)Nc1ccc(C(=O)Nc2cc(C(F)(F)F)ccc2Cl)cc1,-5,42*,31,19,69*
NC(=O)[C@@H]1CCCNc2c(I)cc([N+](=O)[O-])cc2C(=O)N[C@@H](CCC(=O)O)C(=O)N[C@@H](CO)C(=O)N1,-8,x,67*,x,-9
O=C(N/N=C/C=C/c1ccccc1[N+](=O)[O-])c1cccnc1,-13,-1,47*,13,-1
CCOc1ccc(Cl)cc1-c1cc(C(=O)NCc2ccccc2OC)[nH]n1,x,0,x,-19,x
O=S(=O)(Oc1ccc(C(=S)N2CCOCC2)cc1)c1ccc(Cl)cc1,1,1,13,16,-8
CN(Cc1ccc2c(c1)CCCN2C)C(=O)[C@@H](Cc1ccccc1)NC(=O)[C@H]1O[C@@H](n2ccc(=O)[nH]c2=O)[C@H](O)[C@@H]1O,x,0,x,12,x
COc1ccc(NC(=O)CN(C)C(=O)c2cc(-c3ccco3)nc3ccccc23)cc1,28,13,12,36,-19
Cc1ccc(C)c2[nH]c(=O)c(C(c3nnnn3CCc3ccccc3)N3CCOCC3)cc12 (stereo not drawn),-22,21,12,19,-27
N#Cc1ccsc1NC(=O)c1ccc(Cl)c([N+](=O)[O-])c1,25,6,88*,-3,46*
COc1ccc(C(C(=O)NCc2ccccc2)N(Cc2ccco2)C(=O)c2cnccn2)cc1 (stereo not drawn),-18,15,23,53*,0
COc1ccc(CC(N)c2csc(NC(=O)c3ccc(OC)cc3)n2)cc1 (stereo not drawn),x,26,x,44,x
COC(=O)[C@]1(CC(C)C)NC=C(C(=O)c2ccccc2)[C@@H]1c1cccs1,x,-1,x,6,x
Cc1c(Cl)ccc2sc(NC(=O)C3CC3)nc12,-20,3,44*,27,3
O=C(Nc1cccc(-c2cnc3ccccc3n2)c1)c1ccncc1,-20,12,12,28,-10
Cc1cc(N2CCN(C(=O)OC(C)(C)C)C[C@@H]2C)ccc1N1CCN(Cc2ccccc2)[C@H](C)C1,x,-2,x,9,x
O=C(CCCC(=O)c1ccc(F)cc1)c1ccc(F)cc1,-41,-1,11,-7,-2
CC1(C)c2[nH]c3ccccc3c2C[C@@H]2C(=O)N(Cc3ccccc3Cl)C(=O)N21,-10,13,10,49*,-15
O=C(N/N=C/c1cc([N+](=O)[O-])ccc1Cl)c1ccc2nc[nH]c2c1,-3,2,62*,15,4
Cc1[nH][nH]c(=O)c1C(c1ccc(-c2ccccc2C(=O)O)o1)c1c(C)[nH][nH]c1=O,-3,3,50*,-2,-5
CN(C)c1nc(N)nc(-c2nc3ccccc3s2)n1,-12,6,58*,0,-28
CCCCc1[nH]c(=O)c(C#N)c2c1CSC(C)(C)C2,-3,2,18,5,56*
Cc1ccc(-c2nnn(CC(=O)NC(=O)NC3CCCCC3)n2)cc1,x,0,x,-37,x
Nc1[nH]c(C(=O)c2ccccc2)c(-c2ccccc2Cl)c1C(=O)NCCc1c[nH]c2ccccc12,x,9,x,-7,x
SMILES,OX1R antag-1,TAAR1 agonist,OX1R antag-2,TAAR1 antag,CHO parental Ca
C#CCC1c2ccccc2CCN1CC=C (stereo not drawn),x,2,x,-3,x
O=C(NCC(=O)N1CCN(Cc2ccccc2)CC1)c1cc(Cl)cc([N+](=O)[O-])c1,-11,3,34*,1,-2
O=C(CSc1nc2ccccc2c(=O)n1NC(=O)Cc1ccccc1)NCc1ccccc1,-11,3,46*,4,-7
CO[C@@H]1[C@H](O)CC[C@]2(O)CN(c3ccc(F)cc3)[C@](C)([C@H](O)CC=C(C)C)[C@@H]12,x,4,x,-22,x
CCc1cccc(CC)c1NC(=O)CSc1nnc(CCC(=O)O)c(=O)[nH]1,1,2,10,8,-3
Cc1cc(C(=O)N/N=C/c2ccc(-c3ccccc3Cl)o2)n[nH]1,4,15,70*,6,-18
CCOC(=O)[C@]12CCC=C1N(Cc1cccc3ccccc13)C(=O)[C@H](CC(=O)NCc1ccc(C)o1)C2,x,0,x,4,x
CCCCOC(=O)CSCC(=O)N1N=C(c2cccs2)CC1c1ccc(F)cc1 (stereo not drawn),-13,3,3,4,29*
N#Cc1c(-c2ccc(Br)cc2)cc(-c2cccnc2)nc1N,-5,-1,-8,1,10
COc1cccc(OCC(O)CNC(=O)c2oc3ccc(C)cc3c2C)c1 (stereo not drawn),-20,0,4,-18,-21
C=CCOn1c(=O)c(-c2ccc(OC)c(OC)c2)[n+]([O-])c2ccccc21,-33,7,61*,-2,-7
c1ccc2c(c1)[nH]c1nc3nncn3nc12,-15,7,53*,2,-13
CCCCC(=O)Nc1nc2ccc3nc(C)sc3c2s1,-11,-1,52*,-12,-18
O=Cc1cscc1[B-](F)(F)F,x,0,x,-3,x
Cc1cccc(C(=O)NNC(=O)c2c(O)c3ccccc3n(C)c2=O)c1,13,10,21,7,40*
Cn1c(=O)c2c(ncn2CCOC(=O)C(C)(C)Oc2ccc(Cl)cc2)n(C)c1=O,x,2,x,-1,x
NC(=O)c1oc2ccccc2c1NC(=O)c1ccc([N+](=O)[O-])o1,-15,3,48*,-4,4
CCOc1ccc(CN2CCN(Cc3cc4ccccc4[nH]3)CC2CCO)cc1 (stereo not drawn),x,42*,x,38,x
CC(C)Nc1ncnc2c1ncn2[C@H]1CN(CCN2CCOCC2)C[C@@H](CO)O1,x,0,x,-10,x
Cn1c(=O)c(C(=O)NNC(=O)c2ccccc2Cl)c(O)c2ccccc21,-20,28,27,-11,5
Cc1ccc(OCC(=O)NNC(=S)NC(=O)c2cccs2)c(C)c1,x,0,x,-12,x
Cc1cc(NC(=O)COC(=O)C2CCC(=O)N2)c([N+](=O)[O-])cc1C (stereo not drawn),-10,1,61*,2,-2
O=C(CCc1nnc2ccc(NCc3ccco3)nn12)Nc1cccc(F)c1,-9,1,8,-16,-8
Cc1ccc2nc3c(cc(C(=O)NCCN4CCOCC4)c(=N)n3CCCN3CCOCC3)c(=O)n2c1,4,x,71*,x,-2
COc1cccc2c(=O)c3ccccc3oc12,-9,13,62*,11,-7
COC(=O)c1ccccc1COc1cccn2c(N(C)Cc3cccs3)c(C)nc12,x,8,x,45,x
CN(CCCC(=O)NCc1ccc2c(c1)OCO2)S(=O)(=O)c1ccc([N+](=O)[O-])cc1,-13,1,66*,-10,0
